Values belong to the molecule of their own block, whether it stands above or below them.
Tests used:
[1] = molecular target: T1, Growth hormone-releasing hormone receptor (Rattus norvegicus) (UniProt Q02644); test: In vitro rat pituitary cell growth hormone response was obtained; assay type: functional, cell-based; details: Pituitary gland cell
T1 sequence (whole entry): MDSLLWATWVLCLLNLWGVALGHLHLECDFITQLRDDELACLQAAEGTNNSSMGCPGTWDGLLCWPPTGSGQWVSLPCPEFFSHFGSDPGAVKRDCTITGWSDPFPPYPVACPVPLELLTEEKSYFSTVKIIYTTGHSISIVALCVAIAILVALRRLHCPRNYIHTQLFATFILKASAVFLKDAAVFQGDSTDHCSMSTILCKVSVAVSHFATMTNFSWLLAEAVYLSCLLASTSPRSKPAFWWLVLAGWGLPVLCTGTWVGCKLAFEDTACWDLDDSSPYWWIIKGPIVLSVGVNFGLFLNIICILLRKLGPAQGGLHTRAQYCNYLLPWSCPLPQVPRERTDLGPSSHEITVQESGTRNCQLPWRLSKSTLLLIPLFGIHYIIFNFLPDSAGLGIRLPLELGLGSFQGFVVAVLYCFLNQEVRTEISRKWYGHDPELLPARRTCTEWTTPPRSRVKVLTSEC

Rattus norvegicus [2] = test: Effect on growth hormone release(GRF) was determined in nembutal-anesthetized rat, at dose of 20 ug/100 g body weight.; assay type: functional, organism-based
How it was run: (§1)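 Male Charles River rats (175-275 g), anesthetized with sodium pentobarbital 6 mg/100 g body weight. Six to nine per group. Peptide or saline given subcutaneously in 0.5 mL, 30 min after anesthetic. Jugular vein blood taken 15 min post-injection. Plasma GH measured by radioimmunoassay and reported as ng/mL, mean ± SEM.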

[3] = molecular target: T1, Growth hormone-releasing hormone receptor (Rattus norvegicus); test: Tested for the potency of growth hormone (GRF) on subcutaneous administration in anesthetized male Charles River rats; assay type: functional, organism-based
How it was run: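 Pentobarbital-anesthetized male rats (175-275 g), six to nine per group, received two subcutaneous doses of analogue or of reference GRF(1-29)NH2, in 0.5 mL, 30 min after anesthesia. Plasma GH measured by RIA 15 min later. Potency with 95% confidence limits calculated from a four-point assay design by the Pugsley method.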

Rattus norvegicus [4] = test: Effect on growth hormone release(GRF) was determined in nembutal-anesthetized rat, at dose of 50 ug/100 g body weight.; assay type: functional, organism-based; how it was run: as §1
[5] = molecular target: T1, Growth hormone-releasing hormone receptor (Rattus norvegicus); test: Effect on growth hormone release(GRF) was determined in nembutal-anesthetized rat, at dose of 100 ug/100 g body weight.; assay type: functional; how it was run: as §1
Rattus norvegicus [6] = test: Effect on growth hormone release(GRF) was determined in nembutal-anesthetized rat, at dose of 40 ug/100 g body weight.; assay type: functional, organism-based; how it was run: as §1
Rattus norvegicus [7] = test: Effect on growth hormone release (GRF) was determined in nembutal-anesthetized rat, at dose of 62.5 ug/100 g body weight.; assay type: functional, organism-based; how it was run: as §1
Rattus norvegicus [8] = test: Effect on growth hormone release (GRF) was determined in nembutal-anesthetized rat, at dose of 25 ug/100 g body weight.; assay type: functional, organism-based; how it was run: as §1
Rattus norvegicus [9] = test: Effect on growth hormone release(GRF) was determined in nembutal-anesthetized rat, at dose of 125 ug/100 g body weight.; assay type: functional, organism-based; how it was run: as §1
Rattus norvegicus [10] = test: Effect on growth hormone release(GRF) was determined in nembutal-anesthetized rat, at dose of 0.5 ug/100 g body weight.; assay type: functional, organism-based; how it was run: as §1
Rattus norvegicus [11] = test: Effect on growth hormone release(GRF) was determined in nembutal-anesthetized rat, at dose of 0.2 ug/100 g body weight.; assay type: functional, organism-based; how it was run: as §1
Rattus norvegicus [12] = organism: Rattus norvegicus; test: In vitro rat pituitary cell growth hormone response to the compound was obtained; assay type: functional, Pituitary gland cell
Rattus norvegicus [13] = test: Effect on growth hormone release(GRF) was determined in nembutal-anesthetized rat, at dose of 0.4 ug/100 g body weight.; assay type: functional, organism-based; how it was run: as §1
Rattus norvegicus [14] = test: Effect on growth hormone release(GRF) was determined in nembutal-anesthetized rat, at dose of 1 ug/100 g body weight.; assay type: functional, organism-based; how it was run: as §1
Rattus norvegicus [15] = test: Effect on growth hormone release(GRF) was determined in nembutal-anesthetized rat, at dose of 25 ug/100 g body weight.; assay type: functional, organism-based; how it was run: as §1
Rattus norvegicus [16] = test: Effect on growth hormone release(GRF) was determined in nembutal-anesthetized rat, at dose of 10 ug/100 g body weight.; assay type: functional, organism-based; how it was run: as §1

Molecule: CC[C@H](C)[C@H](NC(=O)[C@H](C)NC(=O)[C@H](CC(=O)O)NC(=O)[C@H](C)NC(=O)[C@@H](N)Cc1ccc(O)cc1)C(=O)N[C@@H](Cc1ccccc1)C(=O)N[C@H](C(=O)N[C@H](CC(N)=O)C(=O)N[C@@H](CO)C(=O)N[C@@H](Cc1ccc(O)cc1)C(=O)N[C@@H](CCCN=C(N)N)C(=O)N[C@@H](CCCCN)C(=O)N[C@H](C(=O)N[C@@H](CC(C)C)C(=O)NCC(=O)N[C@@H](CCC(N)=O)C(=O)N[C@@H](CC(C)C)C(=O)N[C@@H](CO)C(=O)N[C@@H](C)C(=O)N[C@@H](CCCN=C(N)N)C(=O)N[C@@H](CCCCN)C(=O)N[C@@H](CC(C)C)C(=O)N[C@@H](CC(C)C)C(=O)N[C@@H](CCC(N)=O)C(=O)N[C@@H](CC(=O)O)C(=O)N[C@H](C(=O)N[C@@H](CC(C)C)C(N)=O)[C@@H](C)CC)C(C)C)[C@@H](C)O
Potency [1]: 25% | Plasma GH release (Rattus norvegicus [2]): 1550 ng/mL | Potency [3]: 53% | Plasma GH release (Rattus norvegicus [4]): 2370 ng/mL

Molecule: CC[C@H](C)[C@H](NC(=O)[C@H](C)NC(=O)[C@H](CC(=O)O)NC(=O)[C@H](C)NC(=O)[C@@H](N)Cc1ccc(O)cc1)C(=O)N[C@@H](Cc1ccccc1)C(=O)N[C@H](C(=O)N[C@@H](CC(N)=O)C(=O)N[C@@H](CO)C(=O)N[C@@H](Cc1ccc(O)cc1)C(=O)N[C@@H](CCCN=C(N)N)C(=O)N[C@@H](CCCCN)C(=O)N[C@H](C(=O)N[C@@H](CC(C)C)C(=O)NCC(=O)N[C@@H](CCC(N)=O)C(=O)N[C@@H](CC(C)C)C(=O)N[C@@H](CO)C(=O)N[C@@H](C)C(=O)N[C@@H](CCCN=C(N)N)C(=O)N[C@@H](CCCCN)C(=O)N[C@@H](CC(C)C)C(=O)N[C@@H](CC(C)C)C(=O)N[C@@H](CCCN=C(N)N)C(N)=O)C(C)C)[C@@H](C)O
Plasma GH release [5]: 406 ng/mL | Plasma GH release (Rattus norvegicus [6]): 392 ng/mL | Potency [3]: < 1%

Molecule: H-YADAIFTNSYRKVLGQLSARKLLQDILSR-NH2
Potency [1]: 2% | Plasma GH release (Rattus norvegicus [7]): 1720 ng/mL | Potency [3]: 57% | Plasma GH release (Rattus norvegicus [8]): 1410 ng/mL

Molecule: CC[C@H](C)[C@H](NC(=O)[C@H](C)NC(=O)[C@H](CC(=O)O)NC(=O)[C@@H](C)NC(=O)[C@@H](N)Cc1ccc(O)cc1)C(=O)N[C@@H](Cc1ccccc1)C(=O)N[C@H](C(=O)N[C@@H](CC(N)=O)C(=O)N[C@@H](CO)C(=O)N[C@@H](Cc1ccc(O)cc1)C(=O)N[C@@H](CCCN=C(N)N)C(=O)N[C@@H](CCCCN)C(=O)N[C@H](C(=O)N[C@@H](CC(C)C)C(=O)NCC(=O)N[C@@H](CCC(N)=O)C(=O)N[C@@H](CC(C)C)C(=O)N[C@@H](CO)C(=O)N[C@@H](C)C(=O)N[C@@H](CCCN=C(N)N)C(=O)N[C@@H](CCCCN)C(=O)N[C@@H](CC(C)C)C(=O)N[C@@H](CC(C)C)C(=O)N[C@@H](CCC(N)=O)C(=O)N[C@@H](CC(=O)O)C(=O)N[C@H](C(=O)N[C@@H](CCSC)C(=O)N[C@@H](CO)C(=O)N[C@@H](CCCN=C(N)N)C(N)=O)[C@@H](C)CC)C(C)C)[C@@H](C)O
Plasma GH release (Rattus norvegicus [10]): 2180 ng/mL | Plasma GH release (Rattus norvegicus [11]): 1210 ng/mL | Potency [3]: 4450% | Potency (Rattus norvegicus [12]): 5340%

Molecule: CC[C@H](C)[C@H](NC(=O)[C@H](C)NC(=O)[C@H](CC(=O)O)NC(=O)[C@@H](C)N(C)C(=O)[C@@H](N)Cc1ccc(O)cc1)C(=O)N[C@@H](Cc1ccccc1)C(=O)N[C@H](C(=O)N[C@@H](CC(N)=O)C(=O)N[C@@H](CO)C(=O)N[C@@H](Cc1ccc(O)cc1)C(=O)N[C@@H](CCCN=C(N)N)C(=O)N[C@@H](CCCCN)C(=O)N[C@H](C(=O)N[C@@H](CC(C)C)C(=O)NCC(=O)N[C@@H](CCC(N)=O)C(=O)N[C@@H](CC(C)C)C(=O)N[C@@H](CO)C(=O)N[C@@H](C)C(=O)N[C@@H](CCCN=C(N)N)C(=O)N[C@@H](CCCCN)C(=O)N[C@@H](CC(C)C)C(=O)N[C@@H](CC(C)C)C(=O)N[C@@H](CCC(N)=O)C(=O)N[C@@H](CC(=O)O)C(=O)N[C@H](C(=O)N[C@@H](CCSC)C(=O)N[C@@H](CO)C(=O)N[C@@H](CCCN=C(N)N)C(N)=O)[C@@H](C)CC)C(C)C)[C@@H](C)O
Plasma GH release (Rattus norvegicus [13]): 761 ng/mL | Plasma GH release (Rattus norvegicus [14]): 1720 ng/mL | Potency [3]: 1630%

Now from value to molecule, other results behind:

Potency [1]: 0.001% | Plasma GH release [5]: 507 ng/mL | Potency [3]: < 5%
Molecule: CC[C@H](C)[C@H](NC(=O)[C@H](C)NC(=O)[C@H](CC(=O)O)NC(=O)[C@@H](C)NC(=O)[C@@H](N)Cc1ccc(O)cc1)C(=O)N[C@@H](Cc1ccccc1)C(=O)N[C@H](C(=O)N[C@@H](CC(N)=O)C(=O)N[C@@H](CO)C(=O)N[C@@H](Cc1ccc(O)cc1)C(=O)N[C@@H](CCCN=C(N)N)C(=O)N[C@@H](CCCCN)C(=O)N[C@H](C(=O)N[C@@H](CC(C)C)C(=O)NCC(=O)N[C@@H](CCC(N)=O)C(=O)N[C@@H](CC(C)C)C(=O)N[C@@H](CO)C(=O)N[C@@H](C)C(=O)N[C@@H](CCCN=C(N)N)C(=O)N[C@@H](CCCCN)C(=O)N[C@@H](CC(C)C)C(=O)N[C@@H](CC(C)C)C(=O)N[C@@H](CCC(N)=O)C(=O)N[C@@H](CC(=O)O)C(=O)N[C@H](C(=O)N[C@@H](CC(C)C)C(N)=O)[C@@H](C)CC)C(C)C)[C@@H](C)O (stereo in doubt; 3)
Plasma GH release (Rattus norvegicus [6]): 741 ng/mL

Potency [3]: 20%
Molecule: CC[C@H](C)[C@H](NC(=O)[C@H](C)NC(=O)[C@H](CC(=O)O)NC(=O)[C@@H](C)NC(=O)[C@@H](N)Cc1ccc(O)cc1)C(=O)N[C@@H](Cc1ccccc1)C(=O)N[C@H](C(=O)N[C@@H](CC(N)=O)C(=O)N[C@@H](CO)C(=O)N[C@@H](Cc1ccc(O)cc1)C(=O)N[C@@H](CCCN=C(N)N)C(=O)N[C@@H](CCCCN)C(=O)N[C@H](C(=O)N[C@@H](CC(C)C)C(=O)NCC(=O)N[C@@H](CCC(N)=O)C(=O)N[C@@H](CC(C)C)C(=O)N[C@@H](CO)C(=O)N[C@@H](C)C(=O)N[C@@H](CCCN=C(N)N)C(=O)N[C@@H](CCCCN)C(=O)N[C@@H](CC(C)C)C(=O)N[C@@H](CC(C)C)C(=O)N[C@@H](CCCN=C(N)N)C(N)=O)C(C)C)[C@@H](C)O
Plasma GH release (Rattus norvegicus [9]): 2790 ng/mL | Plasma GH release (Rattus norvegicus [4]): 1020 ng/mL

Potency [1]: 100% | Potency [3]: 100%
Molecule: CC[C@H](C)[C@H](NC(=O)[C@H](C)NC(=O)[C@H](CC(=O)O)NC(=O)[C@H](C)NC(=O)[C@@H](N)Cc1ccc(O)cc1)C(=O)N[C@@H](Cc1ccccc1)C(=O)N[C@H](C(=O)N[C@@H](CC(N)=O)C(=O)N[C@@H](CO)C(=O)N[C@@H](Cc1ccc(O)cc1)C(=O)N[C@@H](CCCN=C(N)N)C(=O)N[C@@H](CCCCN)C(=O)N[C@H](C(=O)N[C@@H](CC(C)C)C(=O)NCC(=O)N[C@@H](CCC(N)=O)C(=O)N[C@@H](CC(C)C)C(=O)N[C@@H](CO)C(=O)N[C@@H](C)C(=O)N[C@@H](CCCN=C(N)N)C(=O)N[C@@H](CCCCN)C(=O)N[C@@H](CC(C)C)C(=O)N[C@@H](CC(C)C)C(=O)N[C@@H](CCC(N)=O)C(=O)N[C@@H](CC(=O)O)C(=O)N[C@H](C(=O)N[C@@H](CCSC)C(=O)N[C@@H](CO)C(=O)N[C@@H](CCCN=C(N)N)C(N)=O)[C@@H](C)CC)C(C)C)[C@@H](C)O
Plasma GH release (Rattus norvegicus [15]): 2570 ng/mL | Plasma GH release (Rattus norvegicus [16]): 1180 ng/mL

— ChEMBL document CHEMBL1123585, “Differential effects of N-terminal modifications on the biological potencies of growth hormone releasing factor analogues with varying chain lengths” (1987)
